Variants at the floor of the assay were thinned out.

B1: tRNA (parent)
chain: GUUCCGUUGGCGUAAUGGUAACGCGUCUCCCUCCUAAGGAGAAGACUGCGGGUUCGAGUCCCGUACGGAACG

In the data set the parent is B1. Description: yeast fitness relative to wild type (ratio to wild type); higher = fitter; tRNA-Arg(CCU), competitive growth, 37 C, YPD. The gist of the method: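 Amplicons of the tRNA-Arg(CCU) gene were sequenced, 100-nucleotide paired-end, from the start population and from each end population of a pooled yeast competition. The competition, in six parallel replicates, lasted 24 hours in YPD at 37°C. Fitness relative to wild type was calculated from changes in genotype frequencies. Genotypes had to have ≥ 100 starting reads, and estimates < 0.5 were set to 0.5.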
Regarding GUUCAGUUGGCGUAAUGGUAAGGGGUCUCCUUCCUAAGGAGAUGACUACGGGUUCGAGUCCCGUACGGAACG, the yeast fitness is 0.544.

As for GCUCCGUUGGCGUAGUGGUAACGCGUCUCCCUCCUAAGGAGAAGACUGCGGGUUCGAGUCCCGUACGGAACG, the yeast fitness was determined as 0.91.

Regarding GUUCCGUUGGCGUAAUGCUAACCCGUCUCCCUCCUAAGGAGAAGACUGCGGGUUCGAGUCCCGUACGGAACG, the yeast fitness came to 0.577.

Regarding GUUCCGUUGGCGUAAUGGUAACGCGUCUCCAUCCUAAGGAGAAGGCUGCGGAUUAGAGUCCCGUACGGAACG, the yeast fitness is at most 0.5.

With GUUCGGUUGGCGUAAUGGUAACGCGUCUCCCUCGUAAGGAGAAGACUGCGGGUUCGAGUCCCGUACGGAACG, the yeast fitness stood at 0.62.

With GUUCCGUUGGUGUAAUGGAAACGCGUCUUGCUCCUAAGGAGAAGACUGCGGGUUCGAGUCCCGUACGGAACG, the yeast fitness was at most 0.5.

GUUCCGUUGGCGUGAUAGUAACGCGUCUCCCUCCUAUGGAGAUGACUGCGGGUUCGAGUCCGGUACGGAACG: the yeast fitness was at most 0.5.

For the variant GUUCCGUUGGCGUAAUGGUAACGCGUCUCCCUCCUAAGGAAAAGAACGCGGGUUCGAGUCCCGUACGGAACG, the yeast fitness amounted to 1.06.

As to GUUCCGUUGGCGUAAUGGUAAUGAGUCUCCCUCCUAAGGAGACGACUGCGGGUUUGAGUCCCGUACGGAACG, the yeast fitness was at most 0.5.

As for GAUCCGUUGGGGUAAUGGUAACGCGUCUCCCUCCUAAGGAGAAGACAACGGGUUCGAGUCCCGUAUGGAUCG, the yeast fitness is at most 0.5.

In the case of GUUCCGUUGGCGUAAUAGUAAAGCGUCUCCCUCCUAAGGAGAAGACUGCGGGUUCGAGUCCCAUACGGAACG, the yeast fitness is at most 0.5.

GUUCCGUUGGCGGAAUGGUAACGCGUCUCCCUCCUAAGGAGAAGACUGCGGGUUCGUGUCCCGUACGGAACG: the yeast fitness is 0.6.

As for GUUCCGUCGGCGUAACGGUAACGCGUCUCCCUCCUAAGGAGAAGACUGCGGGGUCCAGUACCGUACGGAACG, the yeast fitness is at most 0.5.

Turning to GUUCCGUUAGCGUAAUGGUAACGCGUCGCCCUCCUAAGGAGAAGCCUGCGGGUUCGAGUCCCGUACGGAACG, the yeast fitness was at most 0.5.

For the variant GUUCCGUUGGCGUAAUGAUAACGCGUCUCCCUCAUAAGGAGAAGAUUGCGGGUUCGAGUCCCGUACGGAACG, the yeast fitness stood at 0.692.

For the variant GUUCCAUUGGCAUAAUGGUAACGCGUCUCCCUCCUAAGGAAAAGACUGCGGGUUCGAGUCCCGUUCGGAACG, the yeast fitness came to 0.547.

Take GUUCCGUUGGCGUAAUGGUAACGCGUCUCCCUCCUAACGAGAAGACUGCGGGUUCGAGUACCGUACGGAACG: the yeast fitness is at most 0.5.

For GUACCGUUGGCGUAAUGGUAAGGCGUGUCCCUCCUAAGGAGAAGACUGCGGGUUCGAGGCCCGUACGGGACG, the yeast fitness was at most 0.5.

Regarding GUUCCGUUGGCGUAAUGGUAACGCGUCUCCCUCCUAAGGUGAAGACUGCGGGUUCGCGUCCCGUACAGUACG, the yeast fitness is at most 0.5.

In the case of GUUCCGUUGGCGUAAUGGUAUCGUGUAUCCCUCCUACGGUGAAGACUGGGGGUUCGAGUCCCGUACGGAACG, the yeast fitness is at most 0.5.

In the case of GUUCCGUUGGCGUAAUGGUAACGCGUCUCGCUCCUAUGGAGAAGACUGCGGGUUCGAGUCCCGUACGGAACG, the yeast fitness was 0.615.

In the case of GUUCCGAUGGCGUAAUGGUAACGCGUCUCCCUCCCAAGGACAAGACUGCGGGUUCGAGUCCCGUACGGAUCG, the yeast fitness was at most 0.5.

Consider GUUCCGUUCGCGUAAUGGUAACGAGUCUCCCUCCUAAGGAGAAGACUGCGGGUUCGAGUCCCGUACGGAACG, for which the yeast fitness was at most 0.5.

In the case of GUUCCGUUGGCGUAAUGGUAACGUGUCUCCCUCCAAAGGAGAAGACUGCGGGUUCGAGUCCCGUACGGAACG, the yeast fitness is 0.806.

As to GUUCCGUUGGCGUAAUGGUAACGCGUCUCCGUCCUAAGGAGAAUACUGCGGGUUCGAGUCCCGUACGGACCG, the yeast fitness was at most 0.5.

On to GUUCCGUUGGCGUAAUGCUAACGCGUCUCCCUCCUAAGGAGAAGCCUGCGGGUUCGAGUCCCGUACGGAACG, for which the yeast fitness was 0.695.

On to GUUCCGUUGGCGUAAUGGUGACGCGUCUCCCUCCUAAGGGGAAGACUGUGGGUUCGAAUCCCGUACGGAACG, for which the yeast fitness is at most 0.5.

Regarding GUUCCGUUGGCGUAAUGGUAACGCGUCUCCCUCCUAAGGUGAAGUCUGCGGGUUCGUGUCCCGUACGGAACG, the yeast fitness was determined as 0.611.

Consider GUUCCGUUGGCGAAAUGGUAACGCGUCUCCCUCCUAAGGAGAAGACUGCGGGUUCGAGUCAUGUAUGGAACG, for which the yeast fitness is at most 0.5.

As to GUUCCCUUAGCGUAAUGGUAUCGCGUCGCCCUCUUAAGGAGAAGACUGCGGGUUCGAGUCCCAUACGGAACG, the yeast fitness was at most 0.5.

For GUUACGUUGGCGUAAUGGUAACGCGGCUCCCUCCUAAGGAGAACACUGCGGGUUCGAACCCCGUACGCAACG, the yeast fitness is at most 0.5.

In the case of GUUCCGUUGGCGUUAUAGUAAUGCGUCUCCCUCCUAAGGAGAAGACUGCGGGUUCGAGUCCCGUACGGAACG, the yeast fitness is at most 0.5.

As to GUUCCGUUGGCGUAAUGGUGAUGCGUCUCCCUCCUAAGGAGAAGACUGCGGGUUCGAGUCCCGUACGGAACG, the yeast fitness amounted to 0.751.

Regarding GUUCCGUUGGCGUAAUGGUAACGCGUCUCCCUCCUAAGGAGAAAACUGCGGGUUCGAGUCCCGUACGGCACG, the yeast fitness is 0.988.

For GUUCCGUUGGCGUAAUGGUAACGCGUCCCCCUUCUAAGGAGAAGACUGGGGGUUCGAGUCCCGUACGGAACG, the yeast fitness is at most 0.5.

As to GUUCCGUUGGCGUAAUGGUAAAGCGUCUCCCUCCUAAGGAGUAGACUGCCGGUUCGGGUCCCGUACGGAACG, the yeast fitness is at most 0.5.

In the case of GUUCCGUUGGCGUAAUGGUAGCGCGUCUCCCUCCUAAGGAGAAGACUGUGGGUUCGAGUCCGGUACGGAACG, the yeast fitness is 0.566.

The record behind these values is the RNAGym collection of RNA variant scans (doi:10.1126/science.aae0568).
